Screening data (PubChem BioAssay)
An excerpt weighted towards active compounds, which were near 2.5% of everything screened.
TRPC6 inhibitor: blocks the mouse TRPC6 cation channel; Q61143; HEK293-TRPC6, membrane potential dye, ACh-evoked depolarization; active compounds read low; 310,000 compounds, 1.1% hits; AID 2553; B-score at 10 µM;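 active = B-score under library mean minus 3 SD, initial fluorescence not abnormally high, positive integrated signal ratio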;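 note: B-score derived from integrated fluorescence ratio over the kinetic read; more negative B-score means stronger inhibition of depolarization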
Platelet DG rel: platelet dense granule release activity; 300,000 compounds, 0.22% hits; inhibition, %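 (compounds screened at 7.5 µM in platelet-rich plasma)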; human platelet-rich plasma, SFLLRN dense granule ATP release, luminescence; AID 1663;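 active = mean replicate score, as percent of positive control, at or above 50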
TRPC4 potent: allosterically enhances the mouse TRPC4 cation channel. Q9QUQ5. B-score at 10 µM. HEK293 TRPC4beta/mu-opioid, DAMGO EC20, Fluo-4 Ca2+ flux; active compounds read high. 310,000 compounds, 0.42% hits. AID 2227;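 active = B-score of calcium response area above 5 SD of library B-scores, with initial fluorescence ratio within 5 SD of library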
Target sequence (Q9QUQ5 whole entry, looked up): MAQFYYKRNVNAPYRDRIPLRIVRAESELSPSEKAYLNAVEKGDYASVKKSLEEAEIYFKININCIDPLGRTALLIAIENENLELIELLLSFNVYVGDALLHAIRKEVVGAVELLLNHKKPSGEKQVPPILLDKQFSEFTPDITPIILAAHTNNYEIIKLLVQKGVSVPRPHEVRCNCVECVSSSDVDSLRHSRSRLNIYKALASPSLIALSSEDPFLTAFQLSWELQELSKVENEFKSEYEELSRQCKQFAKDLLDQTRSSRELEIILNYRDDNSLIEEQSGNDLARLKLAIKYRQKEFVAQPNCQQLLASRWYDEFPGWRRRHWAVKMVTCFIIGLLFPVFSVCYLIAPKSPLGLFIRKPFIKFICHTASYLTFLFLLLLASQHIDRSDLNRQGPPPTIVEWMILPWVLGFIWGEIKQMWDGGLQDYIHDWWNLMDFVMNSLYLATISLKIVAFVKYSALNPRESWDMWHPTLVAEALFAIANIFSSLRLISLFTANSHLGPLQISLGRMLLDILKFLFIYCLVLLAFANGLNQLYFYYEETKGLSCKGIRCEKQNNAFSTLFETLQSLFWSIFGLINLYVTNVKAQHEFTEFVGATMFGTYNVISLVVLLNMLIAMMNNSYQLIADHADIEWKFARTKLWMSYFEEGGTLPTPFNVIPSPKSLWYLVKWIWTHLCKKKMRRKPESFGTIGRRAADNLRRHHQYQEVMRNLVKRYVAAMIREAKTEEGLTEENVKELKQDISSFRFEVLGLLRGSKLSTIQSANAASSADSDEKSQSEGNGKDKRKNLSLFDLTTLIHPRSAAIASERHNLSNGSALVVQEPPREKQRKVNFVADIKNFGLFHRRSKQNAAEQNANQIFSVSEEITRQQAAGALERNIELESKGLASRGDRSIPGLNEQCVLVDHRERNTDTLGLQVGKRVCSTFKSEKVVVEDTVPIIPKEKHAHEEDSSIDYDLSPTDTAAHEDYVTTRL
TRPC4 act: activators of mouse TRPC4 channel | Q9QUQ5 | HEK293 TRPC4beta/mu-opioid, Fluo4 calcium fluorescence; active compounds read high | B-score at 10 µM | 310,000 compounds, 0.49% hits | AID 2237;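 active = B-score above 5 SD of library B-scores, and initial fluorescence ratio not above library mean plus 5 SD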;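 note: positive B-score marks a calcium rise read as TRPC4 activation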
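Assay system: HEK293 cells stably co-expressing mouse TRPC4beta and mu-opioid receptor / Timing: Fluo4 dye loading 45 min at room temperature, 110 s recording / Signal: Fluo4 calcium-sensitive dye fluorescence, kinetic, 1 Hz baseline / Read-out: integrated baseline-normalised fluorescence ratio, converted to per-well B score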
TRPC6 activator: mouse TRPC6 channel activation. Q61143. HEK293-TRPC6 membrane potential dye fluorescence; active compounds read high. B-score at 10 µM. 310,000 compounds, 0.13% hits. AID 2550;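 active = B-score of the integrated fluorescence ratio above library mean plus 3 SD, and starting fluorescence ratio within library mean plus 5 SD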;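 note: higher score means more depolarization so channel activation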
TRPC4 inh: inhibitors of mouse TRPC4 channel. 300,000 compounds, 0.39% hits. Q9QUQ5. HEK293 TRPC4beta/mu-opioid, DAMGO-evoked Fluo4 calcium flux; active compounds read low. B-score at 10 µM;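 active = B-score over 3 SD under the library average, no early fluorescence shift, positive overall ratio signal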
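test system = HEK293 cells with stable TRPC4beta plus mu-opioid receptor expression | detection = Fluo4 Ca2+ flux fluorescence | read-out = integrated fluorescence ratio relative to baseline, converted to per-well B score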
Each line names hits and unclear results; the compound was inactive in the other large screens.

Cc1cccc(-n2ncc3c(N4CCC5(CC4)OCCO5)ncnc32)c1	none
CC(=O)Oc1c(C)cc(O)c2ccccc12	TRPC4 potent 17
CCc1ccc(OCCCC(=O)Nc2ccc(S(=O)(=O)Nc3cc(C)nc(C)n3)cc2)cc1	none
Cc1[nH]c2ccccc2c1C(c1ccncc1)N1CCN(c2ccccn2)CC1 (configuration not stated)	TRPC4 act 49
COc1cccc(OCc2cc(C(=O)N3CCN(C)C(c4ccccc4)C3)no2)c1 (configuration not stated)	TRPC4 potent 15
O=C(Nc1ccc([N+](=O)[O-])cn1)C1CC1	none
CC(NC(=O)C(=O)N1CCCCC1)C(c1cccs1)N1CCN(C)CC1 (configuration not stated)	none
Cc1cc(=O)c2ccc(C(F)(F)F)cc2[nH]1	none
COc1cccc(/C=C/C(=O)NNC(=O)CCN2CCN(Cc3ccccc3)CC2)c1	TRPC4 potent 12, TRPC4 act 48
Cc1c(C)c2ccc(OCC(=O)Nc3ccccn3)c(C)c2oc1=O	Platelet DG rel 52
CCc1ccc(C(=O)NNC(=O)CCN2CCN(Cc3ccccc3)CC2)cc1	TRPC4 potent 12
CCOc1ccccc1C(=O)NCCc1cnc[nH]1	TRPC4 potent 17
CN(CCc1ccccn1)C(=O)Nc1ccc(Cl)cc1	none
O=C(Cc1c(Cl)cccc1Cl)NC1=NCCS1	none
O=C(CCN1CCN(Cc2ccccc2)CC1)Nc1ccc(OCc2ccccc2)cc1	TRPC4 potent 15
Cn1c(=O)c2c(nc(NCc3ccco3)n2C)n(C)c1=O	none
COc1ccc(C(=O)Nc2cccc(N(C)S(C)(=O)=O)c2)cc1OC	none
Cc1cc(C)nc(Nc2nc(=O)c3ccccc3s2)n1	TRPC4 potent 55
C/C(=N\Nc1ccc(C)c(Cl)c1)c1cccnc1	none
COc1ccc2c(C)cc(N3CCN(Cc4ccccc4)CC3)nc2c1	none
CCOC(=O)c1c(N)sc(C(=O)Nc2ccc3c(c2)OCO3)c1C	Platelet DG rel 56
O=S(=O)(c1ccccc1)N1CCN(c2ccnc3cc(Cl)ccc23)CC1	TRPC4 potent 13
COc1ccc(CCNC(=O)CSc2nc(N)c3c(C)c(C)oc3n2)cc1OC	Platelet DG rel 74
COC(=O)c1sccc1NC(=O)CSc1ccccc1NC(=O)CNC(C)C	TRPC4 inh -6
Cc1ccc([N+](=O)[O-])c(OCCN2CCCCCC2)c1	none
O=[N+]([O-])c1ccc(Cl)cc1N1CCCC1	none
CCOC(=O)c1ccc(N2CCOCC2)c(NC(=O)c2nccnc2C(=O)O)c1	none
COC(=O)c1ccccc1NC(=O)NC1CC1	none
Cc1ccc(C(=O)NCCCNCCCNC(=O)c2ccc(C)nc2)cn1	none
COc1ccc(N2CCN(C3CCCCC3NS(=O)(=O)c3ccc(Cl)cc3)CC2)cc1 (configuration not stated)	TRPC4 potent 15
Cc1nn(Cc2noc(C(=O)NCCc3ccccn3)n2)c(C)c1Br	TRPC4 act 82
O=S(=O)(Nc1ccc(S(=O)(=O)N2CCOCC2)cc1)c1ccc(Br)cc1	none
COc1ccccc1N1CCN(Cc2cc(=O)c(OCC(=O)NC3CCCC3)co2)CC1	TRPC4 potent 108
Cc1cccc(NC(=S)N/N=C/c2c[nH]c3ccccc23)c1	none
CCCN1CCN(C(c2cc3cc4c(cc3[nH]c2=O)OCO4)c2nnnn2C(C)(C)C)CC1 (configuration not stated)	none
O=C(NCCN1CCOCC1)/C(=C\c1ccc(Br)cc1)NC(=O)c1cccs1	none
N#CCSc1ccc2nc(-c3ccccc3)cn2n1	none
Cc1ccc(Nc2cc(C)nc3ccc(C)cc23)cc1	TRPC4 inh -6
COc1cc(C2N(c3ccc(Cl)c(Cl)c3)C(=O)C3CCCN32)cc(OC)c1OC (configuration not stated)	TRPC4 act 81
CN(Cc1ccco1)C(=O)Cn1ncc2c([nH]c3ccccc32)c1=O	TRPC4 potent 20
COc1ccc(NC(=O)CSCC(=O)N(C)CC(=O)Nc2ccc(Cl)c(C(F)(F)F)c2)cc1	none
CC(C)=CCN1CCN(Cc2cccc3nonc23)CC1CCO (configuration not stated)	TRPC4 inh -5
COC(=O)CCC(=O)c1ccn(S(=O)(=O)c2ccccc2)c1	none
COc1ccc(CNCCC(c2ccccc2)c2ccc3c(c2)OCO3)cc1 (configuration not stated)	TRPC4 act 125
COc1ccc(Br)cc1CNC(=O)Cc1c(C(=O)O)[nH]c2ccc(Cl)cc12	none
COc1ccc(CN2CCCC(C(=O)c3cccc(C(F)(F)F)c3)C2)cc1O (configuration not stated)	TRPC4 act 62, TRPC4 inh -8
O=C1NC(c2ccccc2)=C(c2nc3ccccc3s2)C(c2ccccc2)N1 (configuration not stated)	TRPC4 potent 19
Cc1cc(C)n(-c2ccc(S(=O)(=O)N3CCCC3)cc2[N+](=O)[O-])n1	none
CCN(Cc1ccccc1)S(=O)(=O)c1ccc(C(=O)N(CCCN(C)C)c2nc3ccc(F)cc3s2)cc1	TRPC4 act 63
COC(=O)c1c(NC(=O)CSc2ncn[nH]2)sc(C)c1C	TRPC4 inh -7
Cc1ccc(S(=O)(=O)N(CC(=O)N2CCOCC2)c2ccccc2F)cc1	none
COc1cccc(CN2C(=NC(=O)CCC3CCCC3)SC3CS(=O)(=O)CC32)c1 (configuration not stated)	none
CCn1c(SCC(=O)c2ccc(O)c(O)c2)nnc1-c1ccc(C)cc1	none
CC1(C)Cc2nc3oc4c(=O)n(CC(=O)Nc5ccccc5)cnc4c3cc2CO1	TRPC4 inh -6
OCCNCc1cc(Br)ccc1OCc1ccc(Cl)cc1Cl	TRPC4 inh -8
COCCNC(=O)C1CC(c2ccccc2C(F)(F)F)=NO1 (configuration not stated)	none
CCc1ccc(OC(C)C(=O)Nc2ccc(S(=O)(=O)Nc3nccs3)cc2)cc1 (configuration not stated)	TRPC4 potent 12
CC(NCc1cc(Br)ccc1OCC(=O)NCc1ccccc1)c1ccccc1 (configuration not stated)	TRPC4 act 61, TRPC4 inh -8
Cc1ccc(Oc2ccccc2/C=N/O)cc1	TRPC4 inh -7
C/C(=N\Nc1nc2ccccc2[nH]1)c1ccc(Cl)s1	none
CSc1nc(NCC(C)C)c2c3c(sc2n1)CN(C)CC3	none
CCN1CCN(c2cc(C)c3cc(NC(=O)c4ccc(C)c(C)c4)ccc3n2)CC1	none
O=C(/C=C/Nc1ccccc1Br)c1ccccn1	Platelet DG rel 54
CN1CCN(c2ccc(NC(=O)COc3cccc4ccccc34)cc2)CC1	TRPC4 act 177
O=C(NCCCNC(=O)c1c(Cl)cccc1Cl)c1c(Cl)cccc1Cl	none
O=C(COC(=O)/C=C/c1cn(-c2ccccc2)nc1-c1ccc2c(c1)OCCO2)NC1CCS(=O)(=O)C1 (configuration not stated)	Platelet DG rel 52
